# According to ChEMBL document CHEMBL3259517, “Synthesis and evaluation of phosphorus containing, specific CDK9/CycT1 inhibitors” (J Med Chem, 2014):
# Active and inactive are the calls of the source. The calls are words filed in the database; no cut-off is given here.
# Legend:
# [1] = biological target: T1, CDK9/cyclin T1 (Homo sapiens) (UniProt O60563+P50750); experiment: Competitive inhibition of CDK9/CycT1 (unknown origin) using ATP as substrate; assay type: protein-complex assay
# In short: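 Kinase inhibition measured with inhibitor held constant at 260 nM across five ATP concentrations, printed as 1.33, 4, 12 (K_mATP), 36 and 108 […]. Ki taken from measured IC50 via the Cheng−Prusoff equation, with the IC50/Ki ratio compared across ATP levels.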
# CDK9/cyclin T1 [2] = biological target: T2, CDK9/cyclin T1 (Homo sapiens, UniProt P50750); experiment: Inhibition of CDK9/CycT1 (unknown origin) using TAMRA-Rbtide and ATP as substrate after 1 hr; assay type: protein-complex assay
# [3] = tested on: Human immunodeficiency virus 1; experiment: Antiviral activity against HIV1 HTLV-3B infected in human MT4 cells assessed as inhibition of virus proliferation by measuring host cell viability at 25 nM relative to control; assay type: functional
# In short: (§1)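 HIV-1 HTLV-IIIB (3400 TCID50/mL per well; titre set by virus yield assay) infected MT4 cells, 2−3 × 10⁴/well in RPMI1640 with 10% FCS, penicillin and streptomycin, cultured as for the 7-day viability assay (37 °C, 5% CO2). Test compounds were at 1250 nM and AZT control at 25 nM. Read-out was MTT (4 h, DMSO, A540), given relative to infected untreated cells (100%).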
# [4] = biological target: Tyrosine-protein kinase ABL1 (Homo sapiens) (UniProt P00519); experiment: Inhibition of ABL (unknown origin) at 1 uM
# [5] = biological target: T3, Cyclin-dependent kinase 2/cyclin E1 (Homo sapiens) (UniProt P24864+P24941); experiment: Inhibition of CDK2/CycE (unknown origin) using FAM labeled peptide as substrate at 1 uM by IMAP FAM FP assay; assay type: protein-complex assay
# In short: (§2)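 Run by contract partners as an IMAP fluorescence polarization assay. […] Enzyme amount was set to give 50% substrate turnover. Compounds were added in DMSO, IMAP binding solution added after the kinase step, then FP read.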
# [6] = biological target: Receptor-type tyrosine-protein kinase FLT3 (Homo sapiens) (UniProt P36888); experiment: Inhibition of FLT3 (unknown origin) at 1 uM
# [7] = biological target: Serine/threonine-protein kinase PAK 4 (Homo sapiens) (UniProt O96013); experiment: Inhibition of PAK4 (unknown origin) at 1 uM
# [8] = biological target: Mast/stem cell growth factor receptor Kit (Homo sapiens) (UniProt P10721); experiment: Inhibition of cKIT (unknown origin) at 1 uM
# [9] = biological target: Insulin receptor (Homo sapiens) (UniProt P06213); experiment: Inhibition of INSR (unknown origin) at 1 uM
# [10] = Cytotoxicity against human MT4 cells assessed as cell viability at 1250 nM after 7 days by MTT assay relative to control; assay type: cell-based; details: read-out: Activity
# In short: (§3)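 MT4 cells (2−3 × 10⁴/well) in RPMI1640 with 10% FCS, penicillin and streptomycin, exposed to compound at 2500 or 1250 nM for 7 days at 37 °C, 5% CO2. MTT added for 4 h, supernatant removed, formazan dissolved in DMSO, absorbance read at 540 nm. Viability expressed relative to untreated cells (100%).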
# [11] = biological target: Platelet-derived growth factor receptor beta (Homo sapiens) (UniProt P09619); experiment: Inhibition of PDGFRb (unknown origin) at 1 uM
# [12] = biological target: Vascular endothelial growth factor receptor 2 (Homo sapiens) (UniProt P35968); experiment: Inhibition of VEGFR2 (unknown origin) at 1 uM
# [13] = biological target: Receptor tyrosine-protein kinase erbB-2 (Homo sapiens) (UniProt P04626); experiment: Inhibition of ERBB2 (unknown origin) at 1 uM
# [14] = tested on: Human immunodeficiency virus 1; experiment: Antiviral activity against HIV1 HTLV-3B infected in human MT4 cells assessed as inhibition of virus proliferation by measuring host cell viability at 1250 nM relative to control; assay type: functional; in short: as §1
# [15] = biological target: Serine/threonine-protein kinase Chk1 (Homo sapiens) (UniProt O14757); experiment: Inhibition of CHK1 (unknown origin) at 1 uM
# [16] = biological target: T4, Cyclin-dependent kinase 4/cyclin D1 (Homo sapiens) (UniProt P11802+P24385); experiment: Inhibition of CDK4/CycD1 (unknown origin) using FAM labeled peptide as substrate at 1 uM by IMAP FAM FP assay; assay type: protein-complex assay; in short: as §2
# [17] = biological target: Hepatocyte growth factor receptor (Homo sapiens) (UniProt P08581); experiment: Inhibition of cMET (unknown origin) at 1 uM
# [18] = biological target: Interleukin-1 receptor-associated kinase 4 (Homo sapiens) (UniProt Q9NWZ3); experiment: Inhibition of IRAK4 (unknown origin) at 1 uM
# [19] = biological target: Serine/threonine-protein kinase pim-1 (Homo sapiens) (UniProt P11309); experiment: Inhibition of PIM1 (unknown origin) at 1 uM
# [20] = biological target: Serine/threonine-protein kinase PAK 1 (Homo sapiens) (UniProt Q13153); experiment: Inhibition of PAK1 (unknown origin) at 1 uM
# [21] = biological target: Tyrosine-protein kinase CSK (Homo sapiens) (UniProt P41240); experiment: Inhibition of CSK (unknown origin) at 1 uM
# [22] = biological target: Proto-oncogene tyrosine-protein kinase Src (Homo sapiens) (UniProt P12931); experiment: Inhibition of SRC (unknown origin) at 1 uM
# [23] = biological target: Tyrosine-protein kinase JAK3 (Homo sapiens) (UniProt P52333); experiment: Inhibition of JAK3 (unknown origin) at 1 uM
# [24] = biological target: Rho-associated protein kinase 2 (Homo sapiens) (UniProt O75116); experiment: Inhibition of ROCK2 (unknown origin) at 1 uM
# [25] = biological target: Serine/threonine-protein kinase B-raf (Homo sapiens) (UniProt P15056); experiment: Inhibition of bRAF (unknown origin) at 1 uM
# [26] = Cytotoxicity against human MT4 cells assessed as cell viability at 2500 nM after 7 days by MTT assay relative to control; assay type: cell-based; details: read-out: Activity; in short: as §3
# [27] = biological target: Serine/threonine-protein kinase mTOR (Homo sapiens) (UniProt P42345); experiment: Inhibition of mTOR (unknown origin) at 1 uM
# [28] = biological target: Inhibitor of nuclear factor kappa-B kinase subunit beta (Homo sapiens) (UniProt O14920); experiment: Inhibition of IKKbeta (unknown origin) at 1 uM
# [29] = biological target: Angiopoietin-1 receptor (Homo sapiens) (UniProt Q02763); experiment: Inhibition of TIE2 (unknown origin) at 1 uM
# [30] = biological target: Tyrosine-protein kinase receptor UFO (Homo sapiens) (UniProt P30530); experiment: Inhibition of AXL (unknown origin) at 1 uM
# [31] = biological target: High affinity nerve growth factor receptor (Homo sapiens) (UniProt P04629); experiment: Inhibition of TrkA (unknown origin) at 1 uM
# [32] = biological target: Protein kinase C alpha type (Homo sapiens) (UniProt P17252); experiment: Inhibition of PKCalpha (unknown origin) at 1 uM
# [33] = biological target: T1, CDK9/cyclin T1 (Homo sapiens); experiment: Inhibition of CDK9/CycT1 (unknown origin) using TAMRA-Rbtide and ATP as substrate at 1 uM after 1 hr; assay type: protein-complex assay
# [34] = biological target: Proto-oncogene tyrosine-protein kinase receptor Ret (Homo sapiens) (UniProt P07949); experiment: Inhibition of RET (unknown origin) at 1 uM
# [35] = biological target: Fibroblast growth factor receptor 3 (Homo sapiens) (UniProt P22607); experiment: Inhibition of FGFR3 (unknown origin) at 1 uM
# [36] = biological target: RAC-alpha serine/threonine-protein kinase (Homo sapiens) (UniProt P31749); experiment: Inhibition of AKT1 (unknown origin) at 1 uM
# [37] = biological target: Tyrosine-protein kinase SYK (Homo sapiens) (UniProt P43405); experiment: Inhibition of SYK (unknown origin) at 1 uM
# [38] = biological target: Epithelial discoidin domain-containing receptor 1 (Homo sapiens) (UniProt Q08345); experiment: Inhibition of DDR1 (unknown origin) at 1 uM
# CDK9/cyclin T1 [39] = biological target: T2, CDK9/cyclin T1; experiment: Inhibition of CDK9/CycT1 (unknown origin); assay type: protein-complex assay
# [40] = biological target: T4, Cyclin-dependent kinase 4/cyclin D1 (Homo sapiens); experiment: Inhibition of CDK4/CycD1 (unknown origin) using FAM labeled peptide as substrate at 10 uM by IMAP FAM FP assay; assay type: protein-complex assay; in short: as §2
# [41] = biological target: T3, Cyclin-dependent kinase 2/cyclin E1 (Homo sapiens); experiment: Inhibition of CDK2/CycE (unknown origin) using FAM labeled peptide as substrate at 10 uM by IMAP FAM FP assay; assay type: protein-complex assay; in short: as §2
# CDK9/cyclin T1 [42] = biological target: T2, CDK9/cyclin T1; experiment: Inhibition of CDK9/CycT1 (unknown origin) expressed in HEK293 cells using GST-CTDII as substrate
# [43] = biological target: Interleukin-1 receptor-associated kinase 3 (Homo sapiens) (UniProt Q9Y616); experiment: Binding to IRAK3 (unknown origin) at 1 uM
# T2 sequence (O60563 whole entry): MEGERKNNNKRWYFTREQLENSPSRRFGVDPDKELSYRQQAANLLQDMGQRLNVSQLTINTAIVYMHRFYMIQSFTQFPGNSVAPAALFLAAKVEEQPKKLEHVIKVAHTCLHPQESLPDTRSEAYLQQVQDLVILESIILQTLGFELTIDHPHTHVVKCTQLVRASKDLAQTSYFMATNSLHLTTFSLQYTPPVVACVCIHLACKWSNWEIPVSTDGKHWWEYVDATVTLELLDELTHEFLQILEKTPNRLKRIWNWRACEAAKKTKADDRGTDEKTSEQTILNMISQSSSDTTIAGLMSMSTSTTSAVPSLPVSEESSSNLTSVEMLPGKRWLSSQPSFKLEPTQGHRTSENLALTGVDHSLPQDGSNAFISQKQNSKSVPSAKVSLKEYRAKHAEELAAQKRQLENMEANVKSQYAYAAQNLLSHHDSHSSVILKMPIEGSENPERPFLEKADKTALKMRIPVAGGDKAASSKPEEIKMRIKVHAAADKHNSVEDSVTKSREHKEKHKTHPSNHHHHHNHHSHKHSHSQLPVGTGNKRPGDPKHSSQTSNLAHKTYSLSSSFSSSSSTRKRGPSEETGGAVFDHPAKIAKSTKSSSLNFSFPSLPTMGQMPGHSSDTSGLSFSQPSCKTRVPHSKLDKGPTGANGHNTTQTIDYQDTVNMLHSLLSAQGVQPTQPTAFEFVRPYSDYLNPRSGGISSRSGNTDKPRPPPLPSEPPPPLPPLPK
# T2 sequence (P50750 whole entry): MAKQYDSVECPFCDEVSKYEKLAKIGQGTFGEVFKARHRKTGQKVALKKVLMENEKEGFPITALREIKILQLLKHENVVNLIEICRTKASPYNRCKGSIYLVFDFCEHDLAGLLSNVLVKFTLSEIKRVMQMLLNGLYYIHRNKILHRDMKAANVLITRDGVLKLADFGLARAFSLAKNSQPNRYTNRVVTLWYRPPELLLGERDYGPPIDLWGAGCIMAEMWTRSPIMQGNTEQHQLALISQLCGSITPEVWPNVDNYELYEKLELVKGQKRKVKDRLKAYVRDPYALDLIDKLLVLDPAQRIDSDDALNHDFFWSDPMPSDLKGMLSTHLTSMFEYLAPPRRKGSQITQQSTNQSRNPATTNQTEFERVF
# Chain of Epithelial discoidin domain-containing receptor 1 (Homo sapiens) (Q08345 whole entry, the tested form may be a part): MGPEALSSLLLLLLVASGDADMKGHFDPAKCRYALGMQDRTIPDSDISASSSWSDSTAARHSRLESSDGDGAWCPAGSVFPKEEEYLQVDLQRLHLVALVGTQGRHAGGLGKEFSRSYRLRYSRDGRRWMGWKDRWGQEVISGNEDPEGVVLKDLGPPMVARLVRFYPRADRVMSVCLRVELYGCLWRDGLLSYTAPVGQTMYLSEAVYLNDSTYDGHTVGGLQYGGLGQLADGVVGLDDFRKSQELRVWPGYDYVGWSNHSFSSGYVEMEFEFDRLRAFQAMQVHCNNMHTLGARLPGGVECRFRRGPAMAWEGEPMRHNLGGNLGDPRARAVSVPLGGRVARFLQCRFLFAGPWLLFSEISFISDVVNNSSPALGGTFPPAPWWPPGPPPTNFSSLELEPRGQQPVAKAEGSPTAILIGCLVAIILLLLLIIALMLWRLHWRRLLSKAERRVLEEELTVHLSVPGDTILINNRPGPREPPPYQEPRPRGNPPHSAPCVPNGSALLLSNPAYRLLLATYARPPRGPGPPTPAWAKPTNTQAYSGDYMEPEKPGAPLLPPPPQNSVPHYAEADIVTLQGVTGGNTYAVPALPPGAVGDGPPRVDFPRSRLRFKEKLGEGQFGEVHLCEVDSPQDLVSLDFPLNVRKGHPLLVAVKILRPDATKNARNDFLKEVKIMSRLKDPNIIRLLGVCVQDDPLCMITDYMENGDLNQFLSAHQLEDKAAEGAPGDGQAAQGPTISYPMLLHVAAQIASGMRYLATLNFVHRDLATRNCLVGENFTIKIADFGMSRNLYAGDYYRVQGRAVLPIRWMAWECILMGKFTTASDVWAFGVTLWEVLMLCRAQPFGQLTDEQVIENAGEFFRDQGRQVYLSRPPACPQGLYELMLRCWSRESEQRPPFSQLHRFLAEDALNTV
# Chain of Tyrosine-protein kinase receptor UFO (Homo sapiens) (P30530 whole entry): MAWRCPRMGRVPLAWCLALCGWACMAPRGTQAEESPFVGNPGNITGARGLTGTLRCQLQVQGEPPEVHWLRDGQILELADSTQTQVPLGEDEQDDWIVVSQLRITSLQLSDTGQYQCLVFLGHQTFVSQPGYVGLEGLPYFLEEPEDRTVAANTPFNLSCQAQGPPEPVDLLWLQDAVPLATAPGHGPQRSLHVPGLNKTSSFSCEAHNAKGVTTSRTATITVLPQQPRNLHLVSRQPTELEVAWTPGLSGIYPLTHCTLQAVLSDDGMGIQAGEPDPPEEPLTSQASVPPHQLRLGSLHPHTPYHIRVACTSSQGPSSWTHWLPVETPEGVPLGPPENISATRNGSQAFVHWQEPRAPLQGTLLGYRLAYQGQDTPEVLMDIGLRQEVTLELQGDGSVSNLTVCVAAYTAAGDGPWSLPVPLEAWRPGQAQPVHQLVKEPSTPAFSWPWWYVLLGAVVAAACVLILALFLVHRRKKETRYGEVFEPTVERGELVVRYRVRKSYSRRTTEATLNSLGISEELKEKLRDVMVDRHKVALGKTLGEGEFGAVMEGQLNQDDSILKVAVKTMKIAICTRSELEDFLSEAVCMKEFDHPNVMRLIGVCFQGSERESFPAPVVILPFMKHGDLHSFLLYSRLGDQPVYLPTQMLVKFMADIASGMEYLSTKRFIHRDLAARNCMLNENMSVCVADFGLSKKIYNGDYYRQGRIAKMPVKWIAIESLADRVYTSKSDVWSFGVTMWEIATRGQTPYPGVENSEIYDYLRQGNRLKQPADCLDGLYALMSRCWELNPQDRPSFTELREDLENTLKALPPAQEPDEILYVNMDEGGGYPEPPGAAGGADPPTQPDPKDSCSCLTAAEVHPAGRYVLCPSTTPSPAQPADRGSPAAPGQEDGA
# Chain of Serine/threonine-protein kinase PAK 4 (Homo sapiens) (O96013 whole entry, looked up): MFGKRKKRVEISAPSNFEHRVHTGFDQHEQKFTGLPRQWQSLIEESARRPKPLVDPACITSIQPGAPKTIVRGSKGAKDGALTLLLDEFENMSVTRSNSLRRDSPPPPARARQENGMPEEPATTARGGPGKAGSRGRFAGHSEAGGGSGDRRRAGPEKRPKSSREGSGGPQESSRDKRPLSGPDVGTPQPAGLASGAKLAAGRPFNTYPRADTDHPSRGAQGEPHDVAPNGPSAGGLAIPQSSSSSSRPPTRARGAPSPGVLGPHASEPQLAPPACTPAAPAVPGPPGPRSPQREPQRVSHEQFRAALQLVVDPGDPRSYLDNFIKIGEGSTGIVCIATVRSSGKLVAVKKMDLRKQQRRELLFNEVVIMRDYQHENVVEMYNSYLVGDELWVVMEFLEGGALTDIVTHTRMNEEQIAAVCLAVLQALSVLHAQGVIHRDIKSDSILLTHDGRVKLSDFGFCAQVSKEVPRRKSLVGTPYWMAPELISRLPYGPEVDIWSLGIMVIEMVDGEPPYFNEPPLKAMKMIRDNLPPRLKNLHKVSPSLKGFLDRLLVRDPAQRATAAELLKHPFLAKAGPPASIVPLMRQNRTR
# Chain of Tyrosine-protein kinase JAK3 (Homo sapiens) (P52333 whole entry): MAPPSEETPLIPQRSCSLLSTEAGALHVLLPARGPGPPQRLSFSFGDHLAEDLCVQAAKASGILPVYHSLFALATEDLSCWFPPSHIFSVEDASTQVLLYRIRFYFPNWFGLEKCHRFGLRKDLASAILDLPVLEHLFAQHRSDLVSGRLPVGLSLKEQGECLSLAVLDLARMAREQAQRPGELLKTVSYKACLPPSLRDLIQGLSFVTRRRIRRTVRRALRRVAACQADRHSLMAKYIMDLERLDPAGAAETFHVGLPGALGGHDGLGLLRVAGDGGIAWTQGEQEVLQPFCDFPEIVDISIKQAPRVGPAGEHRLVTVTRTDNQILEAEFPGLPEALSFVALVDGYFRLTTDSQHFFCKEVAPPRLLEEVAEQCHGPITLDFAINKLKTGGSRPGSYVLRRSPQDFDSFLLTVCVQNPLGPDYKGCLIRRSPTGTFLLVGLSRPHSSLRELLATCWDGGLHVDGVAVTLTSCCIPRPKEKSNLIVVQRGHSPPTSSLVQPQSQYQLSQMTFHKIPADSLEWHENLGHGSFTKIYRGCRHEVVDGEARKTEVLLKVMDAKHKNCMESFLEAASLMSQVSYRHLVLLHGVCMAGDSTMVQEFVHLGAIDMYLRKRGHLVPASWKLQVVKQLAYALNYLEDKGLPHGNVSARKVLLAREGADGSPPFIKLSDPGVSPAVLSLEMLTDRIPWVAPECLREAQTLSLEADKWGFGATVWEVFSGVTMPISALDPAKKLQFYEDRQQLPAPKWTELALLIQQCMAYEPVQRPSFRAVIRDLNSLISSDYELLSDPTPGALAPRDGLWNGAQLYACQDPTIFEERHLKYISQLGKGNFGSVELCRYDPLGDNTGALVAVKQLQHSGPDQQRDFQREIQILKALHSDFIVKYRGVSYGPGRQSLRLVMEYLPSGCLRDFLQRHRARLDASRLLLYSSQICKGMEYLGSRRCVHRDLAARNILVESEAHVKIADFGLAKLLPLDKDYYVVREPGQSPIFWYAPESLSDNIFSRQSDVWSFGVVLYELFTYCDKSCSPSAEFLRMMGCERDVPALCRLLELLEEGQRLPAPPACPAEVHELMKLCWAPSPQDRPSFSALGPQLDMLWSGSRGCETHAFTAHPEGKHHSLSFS
# Chain of Tyrosine-protein kinase CSK (Homo sapiens) (P41240 2-450 limits assumed): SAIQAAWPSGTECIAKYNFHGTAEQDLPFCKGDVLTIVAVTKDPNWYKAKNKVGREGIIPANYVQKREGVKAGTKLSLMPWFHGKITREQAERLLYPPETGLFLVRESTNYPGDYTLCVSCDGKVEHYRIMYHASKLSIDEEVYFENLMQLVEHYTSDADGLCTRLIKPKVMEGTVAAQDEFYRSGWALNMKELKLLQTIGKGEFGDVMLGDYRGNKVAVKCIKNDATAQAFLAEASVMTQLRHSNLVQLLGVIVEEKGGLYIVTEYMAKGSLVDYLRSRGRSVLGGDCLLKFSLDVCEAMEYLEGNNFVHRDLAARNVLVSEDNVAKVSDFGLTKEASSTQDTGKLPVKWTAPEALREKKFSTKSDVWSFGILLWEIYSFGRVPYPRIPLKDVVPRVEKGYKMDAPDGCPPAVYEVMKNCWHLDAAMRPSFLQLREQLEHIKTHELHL
compound,measurement,setting,value
CCCOc1ccccc1-c1cc(Nc2cccc(CP(=O)(CCC)OCC)c2)ncn1 (stereo not given),competitive inhibition (qualitative),[1],Active
same,IC50,CDK9/cyclin T1 [2],248 nM
Cc1cn([C@H]2C[C@H](N=[N+]=[N-])[C@@H](CO)O2)c(=O)[nH]c1=O [ZIDOVUDINE],Activity,[3],132%
CCCP(=O)(Cc1cccc(Nc2cc(-c3ccccc3OC)ncn2)c1)OCC (stereo not given),inhibition,[4],9%
same,inhibition,[5],23%
same,inhibition,[6],6%
same,inhibition,[7],19%
same,inhibition,[8],16%
same,inhibition,[9],2%
same,"viability at 168 h, 1.25 µM",[10],66%
same,inhibition,[11],2%
same,inhibition,[12],6%
same,inhibition,[13],5%
same,competitive inhibition (qualitative),[1],Active
same,Host cell viability relative to infected untreated cells,[14],131%
same,inhibition,[15],14%
same,inhibition,[16],14%
same,inhibition,[17],6%
same,inhibition,[18],9%
same,inhibition,[19],-2%
same,inhibition,[20],10%
same,inhibition,[21],14%
same,inhibition,[22],4%
same,inhibition,[23],0%
same,inhibition,[24],7%
same,inhibition,[25],5%
same,"viability at 168 h, 2.5 µM",[26],81%
same,inhibition,[27],9%
same,IC50,CDK9/cyclin T1 [2],296 nM
same,inhibition,[28],7%
same,inhibition,[29],5%
same,inhibition,[30],7%
same,inhibition,[31],-1%
same,inhibition,[32],9%
same,inhibition,[33],95%
same,inhibition,[34],16%
same,inhibition,[35],1%
same,inhibition,[36],-1%
same,inhibition,[37],-1%
same,inhibition,[38],7%
CCOP(=O)(CC)Cc1cccc(Nc2cc(-c3cccc(N)c3)ncn2)c1 (stereo not given),inhibition,[5],18%
same,inhibition,[16],22%
same,IC50,CDK9/cyclin T1 [2],327 nM
same,inhibition,[33],96%
COc1ccccc1-c1cc(Nc2cccc(NS(N)(=O)=O)c2)ncn1,IC50,CDK9/cyclin T1 [39],170 nM
COc1ccccc1-c1cc(Nc2cccc(P(=O)(O)O)c2)ncn1,"viability at 168 h, 1.25 µM",[10],90%
same,inhibition,[40],40%
same,competitive inhibition (qualitative),[1],Active
same,Host cell viability relative to infected untreated cells,[14],130%
same,"viability at 168 h, 2.5 µM",[26],90%
same,IC50,CDK9/cyclin T1 [2],429 nM
same,inhibition,[41],56%
CCCP(=O)(Cc1cccc(Nc2cc(-c3ccccc3OCC)ncn2)c1)OCC (stereo not given),competitive inhibition (qualitative),[1],Active
same,IC50,CDK9/cyclin T1 [2],254 nM
COc1ccccc1-c1cc(Nc2ccc(C)c(NS(C)(=O)=O)c2)ncn1,IC50,CDK9/cyclin T1 [42],30 nM
CCCP(=O)(O)Cc1cccc(Nc2cc(-c3ccccc3OC)ncn2)c1,competitive inhibition (qualitative),[1],Active
same,IC50,CDK9/cyclin T1 [2],261 nM
COc1ccccc1-c1cc(Nc2cccc(S(N)(=O)=O)c2)ncn1,IC50,CDK9/cyclin T1 [42],52 nM
CCOP(=O)(CC)Cc1cccc(Nc2cc(-c3ccccc3OC)ncn2)c1 (stereo not given),inhibition,[4],20%
same,inhibition,[5],36%
same,inhibition,[6],12%
same,inhibition,[7],25%
same,inhibition,[8],28%
same,inhibition,[9],12%
same,"viability at 168 h, 1.25 µM",[10],94%
same,inhibition,[11],18%
same,inhibition,[12],11%
same,inhibition,[13],11%
same,competitive inhibition (qualitative),[1],Active
same,Host cell viability relative to infected untreated cells,[14],105%
same,inhibition,[15],12%
same,inhibition,[16],24%
same,inhibition,[17],22%
same,inhibition,[18],16%
same,inhibition,[19],8%
same,inhibition,[20],20%
same,inhibition,[21],24%
same,inhibition,[22],18%
same,inhibition,[23],9%
same,inhibition,[24],14%
same,inhibition,[25],0%
same,"viability at 168 h, 2.5 µM",[26],94%
same,inhibition,[27],3%
same,IC50,CDK9/cyclin T1 [2],197 nM
same,inhibition,[28],15%
same,inhibition,[29],10%
same,inhibition,[30],21%
same,inhibition,[31],8%
same,inhibition,[32],8%
same,inhibition,[33],98%
same,inhibition,[34],34%
same,inhibition,[35],8%
same,inhibition,[36],11%
same,inhibition,[37],8%
same,inhibition,[38],13%
Cc1ccc(Nc2cc(-c3cccc(N)c3)ncn2)cc1NS(C)(=O)=O,IC50,CDK9/cyclin T1 [39],129 nM
CCP(=O)(O)Cc1cccc(Nc2cc(-c3ccccc3OCc3ccccc3)ncn2)c1,"viability at 168 h, 1.25 µM",[10],110%
same,Host cell viability relative to infected untreated cells,[14],124%
same,"viability at 168 h, 2.5 µM",[26],104%
same,IC50,CDK9/cyclin T1 [2],163 nM
CCCP(=O)(O)Cc1cccc(Nc2cc(-c3ccccc3OCc3ccccc3)ncn2)c1,"viability at 168 h, 1.25 µM",[10],158%
same,Host cell viability relative to infected untreated cells,[14],141%
same,"viability at 168 h, 2.5 µM",[26],141%
same,residual activity,[43],18%
same,IC50,CDK9/cyclin T1 [2],142 nM
